# Experimental data taken from PubChem BioAssay.
# The source made the active and inactive calls. Unless noted, no stated cut-off is given here; in the data, active means inhibition above about 30%; inactive means the rest.
# Tests used:
# [1] = reducers of endogenous Her2 protein level, primary screen, SKBR3 breast tumor cells, AlphaScreen, ATP viability (AID 461;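 active means Her2 level under about 52% in both replicate screens, with viability over 70% of control, limit read from the data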;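 on Her2 level: lower value means less Her2 protein in the cells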;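 on viability: percent of carrier control wells set as 100% viability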); settings: 18-24 h, measured here: SKBR3 viability, ATP luminescence, at 10 µM
# [2] = target: Receptor tyrosine-protein kinase erbB-2 (Homo sapiens) (UniProt P04626); test: as above; settings: 18-24 h, at 10 µM, stronger effect = lower value
# [3] = SK-BR-3 cell growth inhibitors, pilot screen, 24 h, human (AID 572;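 active means viability at or below 10% of carrier control in both of two separate runs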;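 further: compound exposure lasted between 18 and 24 h rather than exactly 24 h; 100% = carrier-treated control wells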); settings: SK-BR-3 viability, CellTiter-Glo luminescence, at 10 µM, stronger effect = lower value
# [4] = HUVEC growth inhibition – cell-based, human, primary screen (AID 575;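 active means viability at or below 30% in both replicate assays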;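 further: 100% = median of untreated cell wells with 0.1% DMSO on each plate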); settings: HUVEC proliferation, CellTiter-Glo luminescence, 72 h; at 10 µM; stronger effect = lower value
# In short: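 Material: primary human umbilical vein endothelial cells / Schedule: 72 h exposure, 37 °C, 5% CO2, 30 min RT equilibration / Signal: ATP-based CellTiter-Glo luminescent read / Read-out basis: percent of median DMSO-control luminescence / Control set: 32 DMSO-only cell-control wells (high), 32 MePR drug-control wells (low) per plate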
# [5] = growth inhibitors of H69AR lung tumor, primary screen, human, duplicate replicates (AID 580;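 active means viability at or under a set limit in both replicates, limit being median viability minus 3 SD, cut at about 48% in these data, passing the limit was not always enough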;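 further: 100% = mean luminescence of untreated wells and 0% = no signal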); settings: H69AR lung tumor cells viability, ATP luminescence, 72 h; at 10 µM; stronger effect = lower value
# [6] = reversal of MRP1-mediated doxorubicin resistance, pilot screen, H69AR cells, doxorubicin co-treatment (AID 601;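 active means viability loss from added drug above about 55%, and viability with drug at most 40%, in both replicates, limit read from the data, passing the limit was not always enough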); settings: CellTiter-Glo, 72 h, at 10 µM; for differential viability (reversal): stronger effect = higher value
# [7] = 384-well plate pilot, post-Golgi transport modulator project, inhibition of yeast transport mutant growth (AID 636; in the data active means inhibition above about 31%); settings: absorbance 615 nm, about 18 h, stronger effect = higher value
# [8] = growth suppression of yeast trafficking mutant, preliminary HTS, modulators of trafficking downstream of Golgi apparatus project, 1536-format plate, OD 615 nm (AID 637); settings: yeast transport mutant growth, absorbance 615 nm, 18 h; stronger effect = higher value
# [9] = H69AR cells + 2 uM doxorubicin, measured here: viability with 2 uM doxorubicin, stronger effect = lower value
# [10] = H69AR cells, compound alone cytotoxicity
# Sequence of Receptor tyrosine-protein kinase erbB-2 (Homo sapiens) (P04626 whole entry, looked up): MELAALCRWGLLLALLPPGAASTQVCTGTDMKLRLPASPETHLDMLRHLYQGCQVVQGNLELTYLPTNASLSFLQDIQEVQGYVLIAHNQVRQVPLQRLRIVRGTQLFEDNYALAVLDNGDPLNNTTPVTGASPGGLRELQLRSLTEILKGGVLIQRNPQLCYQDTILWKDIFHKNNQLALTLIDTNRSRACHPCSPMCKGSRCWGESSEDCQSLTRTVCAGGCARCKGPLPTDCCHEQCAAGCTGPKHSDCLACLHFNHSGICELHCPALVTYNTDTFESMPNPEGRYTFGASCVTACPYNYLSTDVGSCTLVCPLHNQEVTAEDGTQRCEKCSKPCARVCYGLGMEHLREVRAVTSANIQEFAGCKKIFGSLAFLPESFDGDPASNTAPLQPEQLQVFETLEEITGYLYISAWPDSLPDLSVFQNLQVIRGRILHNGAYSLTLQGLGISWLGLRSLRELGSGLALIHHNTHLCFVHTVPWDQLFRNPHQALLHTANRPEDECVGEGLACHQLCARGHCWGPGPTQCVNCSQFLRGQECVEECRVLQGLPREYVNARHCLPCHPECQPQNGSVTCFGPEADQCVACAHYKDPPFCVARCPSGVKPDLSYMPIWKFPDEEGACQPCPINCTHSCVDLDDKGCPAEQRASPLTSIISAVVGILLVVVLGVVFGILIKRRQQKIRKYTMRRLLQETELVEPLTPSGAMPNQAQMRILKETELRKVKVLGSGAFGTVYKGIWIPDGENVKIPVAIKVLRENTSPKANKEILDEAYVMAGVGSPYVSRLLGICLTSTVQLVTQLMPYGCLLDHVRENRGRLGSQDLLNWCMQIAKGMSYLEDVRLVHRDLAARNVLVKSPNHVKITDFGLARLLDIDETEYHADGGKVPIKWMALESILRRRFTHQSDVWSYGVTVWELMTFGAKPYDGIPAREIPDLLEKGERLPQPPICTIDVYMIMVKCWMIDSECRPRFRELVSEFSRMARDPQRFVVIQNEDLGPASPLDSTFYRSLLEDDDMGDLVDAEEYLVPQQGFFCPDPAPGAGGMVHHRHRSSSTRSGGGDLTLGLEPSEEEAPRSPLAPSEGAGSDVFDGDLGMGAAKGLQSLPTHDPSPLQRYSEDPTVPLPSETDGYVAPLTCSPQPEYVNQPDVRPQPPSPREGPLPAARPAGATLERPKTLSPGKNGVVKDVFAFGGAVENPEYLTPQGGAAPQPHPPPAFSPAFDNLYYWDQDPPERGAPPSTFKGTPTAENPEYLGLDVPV
SMILES,viability [1],Her2 level [2],viability [3],viability [4],viability [5],differential viability (reversal) ([6]; H69AR cells + 2 uM doxorubicin),"viability [6, 9]","viability [6, 10]",inhibition [7],inhibition [8]
CCN(c1c(C)n(C)n(-c2ccccc2)c1=O)S(C)(=O)=O,98.5%,79.5% (inactive),98.5% (inactive),102% (inactive),95.6% (inactive),6.92% (inactive),88.7%,95.6%,-6.76% (inactive),4.29% (inactive)
CCn1nc(C(=O)OCC(=O)N2CCc3ccccc32)c2ccccc2c1=O,99.5%,106% (inactive),99.5% (inactive),88.2% (inactive),96.8% (inactive),2.27% (inactive),94.6%,96.8%,1.41% (inactive),-11.2% (inactive)
Cc1ccc(NC(=O)C2CCCN(S(=O)(=O)c3cnc[nH]3)C2)cc1F (stereo not given),104%,94% (inactive),104% (inactive),111% (inactive),95.1% (inactive),-0.16% (inactive),95.3%,95.1%,-3.73% (inactive),-3.11% (inactive)
COc1ccc(CNC(=O)CCc2nc(-c3ccccc3F)no2)c(OC)c1,80%,95% (inactive),80% (inactive),90% (inactive),95.9% (inactive),3.65% (inactive),92.2%,95.9%,-4.08% (inactive),-0.17% (inactive)
COc1cc(Cn2c(C(=O)O)cc3sccc32)cc(OC)c1OC,107%,102% (inactive),107% (inactive),98.4% (inactive),94.1% (inactive),2.41% (inactive),91.7%,94.1%,-1.97% (inactive),6.56% (inactive)
COc1ccc(C)cc1NC(=O)c1nc2nc(C)cc(C)n2n1,86%,76% (inactive),86% (inactive),73% (inactive),85.1% (inactive),-1.54% (inactive),86.6%,85.1%,-6.13% (inactive),-1.11% (inactive)
CCN(CCCNC(=O)C1CCN(S(=O)(=O)c2cccc3nonc23)CC1)Cc1ccccc1,89%,90% (inactive),89% (inactive),103% (inactive),92.9% (inactive),11.1% (inactive),81.8%,92.9%,-5.39% (inactive),2.5% (inactive)
CC1=C(C(=O)OC2CCCCC2)C(c2cccnc2)n2ncnc2N1 (stereo not given),104%,66.5% (inactive),104% (inactive),105% (inactive),81.8% (inactive),-8.64% (inactive),90.4%,81.8%,-6.58% (inactive),-5.83% (inactive)
O=C1CCCC2=C1C1(CCCC1)N=C(Nc1nc3ccccc3s1)N2,99.5%,80% (inactive),99.5% (inactive),62.8% (inactive),79.5% (inactive),11.3% (inactive),68.2%,79.5%,-4.21% (inactive),-2.33% (inactive)
CCc1cccc(NS(=O)(=O)c2c(C)n[nH]c2C)c1,92%,96% (inactive),92% (inactive),110% (inactive),107% (inactive),13.2% (inactive),93.5%,107%,-6.05% (inactive),-5.08% (inactive)
Cn1cc(C(=O)c2ccc(F)cc2)cc1-c1nc2ccccc2n1C,91%,65% (inactive),91% (inactive),76% (inactive),102% (inactive),10% (inactive),92%,102%,-0.4% (inactive),1.64% (inactive)
CCOC(=O)C1(C)NC(c2ccc(OC)c(OC)c2)C2C(=O)N(CC)C(=O)C21 (stereo not given),96.5%,106% (inactive),96.5% (inactive),89.2% (inactive),101% (inactive),7.14% (inactive),93.8%,101%,-0.41% (inactive),-1.27% (inactive)
COC(=O)[C@H](C)NC(=O)Nc1cc(OC)ccc1OC,121%,81.5% (inactive),121% (inactive),61.1% (inactive),75.1% (inactive),25% (inactive),50.1%,75.1%,-2.34% (inactive),-0.48% (inactive)
O=C(COC(=O)c1ccccc1Oc1ccccc1)NC1CCS(=O)(=O)C1 (stereo not given),107%,104% (inactive),107% (inactive),98.8% (inactive),90% (inactive),-8.6% (inactive),98.6%,90%,0.54% (inactive),-5.57% (inactive)
CCC(=O)N1CCCc2cc(S(=O)(=O)N3CCCc4ccccc43)ccc21,89.5%,76.5% (inactive),89.5% (inactive),87.2% (inactive),77.6% (inactive),-3.92% (inactive),81.5%,77.6%,-2.76% (inactive),-2.1% (inactive)
